Screening data (PubChem)
Compounds with a hit are over-represented: about 2% of the library has one in this group of screens.
CHRM1 antagonist = human CHRM1 antagonism. P11229. CHO-K1 hM1, Fluo-8 calcium fluorescence, ACh EC80 antagonist. inhibition, % at 3 µM. 360,000 compounds, 1.3% hits. AID 588852;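 active = percent inhibition above its own plate's cutoff, namely the mean of that plate's compound wells plus 3 SD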;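 also: peak over basal fluorescence ratio during 140 s after agonist addition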
M5 ag = CHRM5 agonism in calcium assay; 360,000 compounds, 0.19% hits; activation, % at 3 µM; P08912; CHO-K1 hM5 cells, Fluo-8 calcium fluorescence; 0% DMSO wells, 100% maximal acetylcholine response; AID 624037;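 active = activation above the run's mean over test compounds plus 3 SD, cut at about 23% in these data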;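 also: signal is peak over basal fluorescence ratio across the kinetic read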
Target sequence (P08912 whole entry, looked up): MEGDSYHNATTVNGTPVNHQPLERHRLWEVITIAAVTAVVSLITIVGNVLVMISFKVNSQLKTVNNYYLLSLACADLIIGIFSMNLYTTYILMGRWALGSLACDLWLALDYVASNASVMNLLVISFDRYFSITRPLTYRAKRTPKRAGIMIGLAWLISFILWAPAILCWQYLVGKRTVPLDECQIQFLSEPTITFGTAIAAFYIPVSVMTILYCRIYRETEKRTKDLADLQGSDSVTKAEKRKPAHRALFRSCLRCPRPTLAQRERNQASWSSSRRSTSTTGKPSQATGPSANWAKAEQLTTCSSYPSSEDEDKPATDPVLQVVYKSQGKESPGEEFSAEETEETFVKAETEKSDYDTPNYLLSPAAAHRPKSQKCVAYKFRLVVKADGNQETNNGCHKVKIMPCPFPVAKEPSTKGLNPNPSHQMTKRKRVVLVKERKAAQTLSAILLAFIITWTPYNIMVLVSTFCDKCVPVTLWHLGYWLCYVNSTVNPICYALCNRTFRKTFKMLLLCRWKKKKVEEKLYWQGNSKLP
CHRM5 PAM = potentiates acetylcholine response at human M5 receptor. activation, % at 3 µM. 360,000 compounds, 0.3% hits. CHO-K1 hM5, Fluo-8 calcium, ACh EC20 PAM; 0% = ACh EC20, 100% = ACh EC100. AID 624038;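 active = activation above the run cutoff, the mean activation of all test compounds plus 3 SD, cut at about 18% in these data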
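Assay system: CHO-K1 hM5 cells / Incubation: Fluo-8 loading 80 min at 37 °C plus 30 min room temperature / Technique: Fluo-8 calcium dye fluorescence, kinetic read / Repeats: single replicate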
M5 antag = CHRM5 antagonism in calcium assay. P08912. CHO-hM5 cells, Fluo-8 calcium fluorescence, ACh EC80. inhibition, % at 3 µM. 360,000 compounds, 0.59% hits;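 active = inhibition above a per-plate cutoff, the mean of that plate's test compounds plus 3 SD, cut at about 27% in these data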
M1 ag = activates human CHRM1 receptor | P11229 | CHO-K1 hM1, Fluo-8 calcium fluorescence, agonist mode; 0% DMSO, 100% acetylcholine EC100 | activation, % at 3 µM | 360,000 compounds, 0.33% hits;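 active = activation above the run's mean compound activation plus 3 SD, cut at about 16% in these data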;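 also: peak over basal fluorescence ratio within a 140 s kinetic read after compound addition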
CHRM1 PAM = human CHRM1 positive allosteric modulation | AID 588819 | activation, % at 3 µM | CHO-K1 hM1, Fluo-8 calcium fluorescence, ACh EC20; 0% = ACh EC20, 100% = maximal ACh | 360,000 compounds, 0.088% hits; in the data active = activation above about 19%, passing the limit was not always enough
Hits are given with their value; – = inactive; · = no result given.

SMILES	CHRM1 antagonist	M5 ag	CHRM5 PAM	M5 antag	M1 ag	CHRM1 PAM
COCCCN1C(=O)C(CC(=O)NC2CCCCC2)CC(C(=O)N2CCCCCC2)=C1C (stereo not given)	·	–	–	–	·	·
CN1CCN(c2ccc(-c3ccnn3C(=O)Nc3cccc(C(F)(F)F)c3)cc2)CC1	–	–	–	28	–	–
CCN1C/C(=C/c2ccc(N3CCOCC3)cc2)C(=O)/C(=C/c2ccc(N3CCOCC3)cc2)C1	–	–	–	–	23	–
CCOC(=O)C1CCCN(CC(=O)NC2CC2)C1 (stereo not given)	–	–	–	–	25	–
CC(=O)NC(c1ccccc1)c1nc(-c2cccc(C#N)c2)cs1 (stereo not given)	–	–	–	–	–	–
NNC(=O)c1ccc(CN2C(=O)c3cccc4cccc2c34)cc1	–	–	–	–	34	–
Cc1ccc(S(=O)(=O)N2C(=O)CCC2C(=O)O/N=C(\N)c2ccc([N+](=O)[O-])cc2)cc1 (stereo not given)	–	–	–	–	–	–
CCOC(=O)C1CCN(CCCSc2ccc(Cl)cc2)CC1	28	–	–	–	–	–
Cc1ccc(SCC(=O)OCC(=O)N(C)CC(=O)Nc2ccc(F)cc2)cc1C	–	50	–	–	32	–
c1ccc(Oc2cccc(CN3CCCCC3)c2)cc1	46	–	–	–	–	–
COc1ccc(NC(=O)c2nnn(CC(=O)Nc3ccccc3OC)c2N)c(OC)c1	–	–	–	–	–	–
CCn1c(C)c(C(C)=O)c(N2CCN(c3ccccn3)CC2)nc1=S	64	–	–	–	–	–
Cc1cccnc1CNC(=O)C1(C)CCCN1CC(C)C (stereo not given)	–	–	–	–	–	–
CC1=C(C)CS(=O)N(S(=O)(=O)c2ccccc2)C1 (stereo not given)	–	–	–	–	–	–
COc1ccc(C)cc1Nc1n[n+](-c2ccccc2)c(-c2c(OC)ccc3ccccc23)s1	31.3	–	–	27.2	–	–
Cc1cccc(OCc2nnc3n2CCCCC3)c1	–	–	36	31	–	–
Cc1cccc[n+]1CCCCCCCCCC[n+]1ccccc1C	–	–	–	–	–	–
COc1ccc(C(=O)N(C)C2CCCc3ccccc32)cc1OC1CCN(C(C)C)CC1 (stereo not given)	–	–	–	–	–	–
COc1ccc2cc1Oc1ccc(cc1)C[C@H]1c3cc(c(OC)cc3CCN1C)Oc1c(OC)c(OC)cc3c1[C@H](C2)N(C)CC3	91	–	–	–	–	–
CC1=NNC(=O)/C1=C\c1cn(-c2ccccc2)nc1-c1cccs1	33.6	23.7	–	–	–	–
OCC[C@@H]1C[C@@H](O)[C@H](O)[C@@]2(CCc3ccccc3CO2)O1	–	–	–	–	–	–
C[C@@H]1CCCCO[C@@H](CN(C)C(=O)Nc2ccc3c(c2)OCO3)[C@@H](C)CN([C@H](C)CO)C(=O)c2cc(N(C)C)ccc2O1	–	–	–	–	–	–
CN1OC[C@@H]2CN(C(=S)NCCc3ccccc3)[C@H](c3ccccc3Br)C[C@@H]21	–	–	–	–	–	–
C=CCC1(CC=C)CCCN1C(=O)c1cc(COc2cncc(Cl)c2)on1	40.0	–	–	–	–	–
O=C(NC(c1ccc(-c2ccccc2)cc1)c1cnccn1)C1CCN(Cc2cccc(C(F)(F)F)c2)CC1 (stereo not given)	–	–	–	–	–	–
O=C(NCCc1ccc(F)cc1)C(=O)NCC1CCCN1S(=O)(=O)c1ccccc1 (stereo not given)	26.7	–	–	–	–	–
O=[N+]([O-])c1cc(C(F)(F)F)cc([N+](=O)[O-])c1NCCNC(=S)Nc1ccc(Cl)c(Cl)c1	–	–	–	35	–	–
COc1cc2c(C#N)c(N3CCc4ccccc4C3)nc(N)c2c(N)n1	–	–	37	–	–	–
CC1CN(C(C)C)C(C)CC1OC(=O)c1ccccc1 (stereo not given)	–	–	–	–	–	–
